Laboratory results: ChEMBL document CHEMBL4184228, “Reversed isoniazids: Design, synthesis and evaluation against Mycobacterium tuberculosis” (Bioorg Med Chem, 2018)
In brackets after ≈: the same amount, converted by molar mass.

Key:
[1] = test system: Mycobacterium tuberculosis; test: Growth inhibition of Mycobacterium bovis BCG infected in PBMC assessed as decrease in [3H]-uridine incorporation at <= IC20 after 72 hrs by microbeta scintillation counting analysis; assay type: functional, variant bovis BCG
Method in brief: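 PBMCs at 1.5x10^4/well; non-adherent cells are washed off after 24 h. Adherent monocytes are cultured 6 days, then infected with BCG at MOI 3 for 4 h and washed three times. Drugs are added at concentrations at or below the THP-1 IC20 for 72 h.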

[2] = test system: Mycobacterium tuberculosis; test: Antimycobacterial activity against Mycobacterium bovis BCG; assay type: functional; conditions: variant bovis BCG

| Compound | growth inhibition (GI) [1] [%] | MIC [2] [µM] |
| --- | --- | --- |
| O=C(NNCCCN1c2ccccc2Sc2ccc(Cl)cc21)c1ccccc1 | 40 | 12.2 (≈ 5 µg/mL) |
| O=C(NNCCCN1c2ccccc2CCc2ccccc21)c1ccncc1 | >90 | 13.4 (≈ 5 µg/mL) |
| O=C(NNCCCN1c2ccccc2Sc2ccccc21)c1ccccc1 | 40 | 26.6 (≈ 9.99 µg/mL) |
| O=C(NNCCCN1CCC(N2c3ccccc3Sc3ccc(Cl)cc32)CC1)c1ccncc1 | >90 | 1 (≈ 0.494 µg/mL) |
| O=C(NNCCCN1c2ccccc2Sc2ccccc21)c1ccncc1 | >90 | 13.3 (≈ 5.01 µg/mL) |
| NNC(=O)c1ccncc1 [ISONIAZID] | >90 | 0.015 (≈ 0.00206 µg/mL) |
| CN(C)CCCN1c2ccccc2Sc2ccc(Cl)cc21 [CHLORPROMAZINE] | 40 | 4 (≈ 1.28 µg/mL) |
| O=C(NNCCCN1c2ccccc2Sc2ccc(Cl)cc21)c1ccncc1 | >90 | 2.44 (≈ 1 µg/mL) |
